# Entries after “also recorded” stand apart in the source; their conditions may differ.
# How the values were obtained:
# [1] = test system: AT2 receptor; settings: cited from earlier work; for Induction of neurite outgrowth: NG108-15 cells
# [2] = test system: p42/p44mapk pathway; settings: cited from earlier work
# [3] = biological target: T1, AT2 receptor (Sus scrofa, UniProt A0A4X1W622); test: AT2 receptor binding, displacement of [125I]Ang II from pig uterus; settings: versus compound 3
# T1 sequence (A0A4X1W622 1-362): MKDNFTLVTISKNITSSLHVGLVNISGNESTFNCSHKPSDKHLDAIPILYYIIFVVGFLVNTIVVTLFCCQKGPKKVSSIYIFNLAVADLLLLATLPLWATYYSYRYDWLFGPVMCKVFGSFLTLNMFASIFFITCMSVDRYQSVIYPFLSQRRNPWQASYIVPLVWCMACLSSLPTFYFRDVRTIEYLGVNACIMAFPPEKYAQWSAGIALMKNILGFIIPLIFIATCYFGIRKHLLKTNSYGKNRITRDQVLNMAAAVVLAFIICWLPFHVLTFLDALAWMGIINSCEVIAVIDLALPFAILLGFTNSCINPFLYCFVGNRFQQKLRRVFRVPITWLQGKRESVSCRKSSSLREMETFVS
# [4] = test system: AT2 receptor; test: Neurite outgrowth assay in NG108-15 cells; format: cell-based; settings: for Function (10 nM): three days, alone, with 10 μM PD 123319 or 100 nM Ang II
# Procedure, shortened: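 NG108-15 cells (passages 18–25; DMEM, 10% FBS, HAT, gentamycin; 37 °C, 7% CO2) plated at 3.6 × 10^4 cells/35 mm dish. They were treated once daily for three days from 24 h post-plating with 10 nM test compound (some also 100 nM). Test compound was added alone or 30 min before 100 nM Ang II; 10 μM PD 123319 was given 30 min before agonist. On day 4, phase-contrast micrographs were scored as % of ≥400 cells bearing a neurite longer than the cell body. Duplicates, three independent experiments, mean ± SEM, two-way ANOVA.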
# [5] = biological target: AT2 receptor; settings: AT2R antagonist; cited from earlier work
compound,measurement,setting,value
"CC(C)(C)c1cc(C=C(C#N)C(N)=S)cc(C(C)(C)C)c1O [AG879, α-cyano-(3,5-di-t-butyl-4-hydroxy)thiocinnamide]",Effect on neurite outgrowth (inhibition),[1],total
same,Inhibition of the p42/p44mapk pathway,[2],only partially inhibits
"CCCCOC(=O)NS(=O)(=O)c1ccc2c(c1-c1ccc(Cn3ccnc3)cc1)CCC2C(C)C (centres unmarked) [Compound 7a, N-(Butoxycarbonyl)-4-[4-(imidazol-1-yl)-methylphenyl]-1-isopropylindan-5-sulfonamide]",Loss in affinity compared to non rigidified analogue 3,[3],~200 times
same,Degree of neurite outgrowth induced,"[4]; 10 nM, NG108-15 cells",highest degree of neurite outgrowth among this set of compounds
same,Function (10 nM),"[4]; 10 nM, NG108-15 cells",strong agonistic effect; also recorded: Agonist
"CCCCOC(=O)NS(=O)(=O)c1ccc2c(c1-c1ccc(Cn3ccnc3)cc1)CCC2C(C)C (centres unmarked) [Compound 7b, N-(Butoxycarbonyl)-4-[4-(imidazol-1-yl)-methylphenyl]-1-isopropylindan-5-sulfonamide]",Function (10 nM),"[4]; 10 nM, NG108-15 cells",antagonism; also recorded: Antagonist
"CCCCOC(=O)NS(=O)(=O)c1ccc2c(c1-c1cccc(Cn3ccnc3)c1)CCC2C(C)C (centres unmarked) [Compound 8a, N-(Butoxycarbonyl)-4-[3-(imidazol-1-yl)-methylphenyl]-1-isopropylindan-5-sulfonamide]",Function (10 nM),"[4]; 10 nM, NG108-15 cells",Antagonist
"CCCCOC(=O)NS(=O)(=O)c1ccc2c(c1-c1cccc(Cn3ccnc3)c1)CCC2C(C)C (centres unmarked) [Compound 8b, N-(Butoxycarbonyl)-4-[3-(imidazol-1-yl)-methylphenyl]-1-isopropylindan-5-sulfonamide]",Function (10 nM),"[4]; 10 nM, NG108-15 cells",Antagonist
"CCCCOC(=O)NS(=O)(=O)c1cc2c(cc1-c1ccc(Cn3ccnc3)cc1)CCC2C(C)C (centres unmarked) [Compound 9a, N-(Butoxycarbonyl)-5-[4-(imidazol-1-yl)-methylphenyl]-1-isopropylindan-6-sulfonamide]",Function (10 nM),"[4]; 10 nM, NG108-15 cells",agonistic properties; also recorded: Agonist
"CCCCOC(=O)NS(=O)(=O)c1cc2c(cc1-c1ccc(Cn3ccnc3)cc1)CCC2C(C)C (centres unmarked) [Compound 9b, N-(Butoxycarbonyl)-5-[4-(imidazol-1-yl)-methylphenyl]-1-isopropylindan-6-sulfonamide]",Function (10 nM),"[4]; 10 nM, NG108-15 cells",agonistic properties; also recorded: Agonist
"CCCCOC(=O)NS(=O)(=O)c1cc2c(cc1-c1cccc(Cn3ccnc3)c1)CCC2C(C)C (centres unmarked) [Compound 10a, N-(Butoxycarbonyl)-5-[3-(imidazol-1-yl)-methylphenyl]-1-isopropylindan-6-sulfonamide]",Function (10 nM),"[4]; 10 nM, NG108-15 cells",Antagonist
"CCCCOC(=O)NS(=O)(=O)c1cc2c(cc1-c1cccc(Cn3ccnc3)c1)CCC2C(C)C (centres unmarked) [Compound 10b, N-(Butoxycarbonyl)-5-[3-(imidazol-1-yl)-methylphenyl]-1-isopropylindan-6-sulfonamide]",Function (10 nM),"[4]; 10 nM, NG108-15 cells",agonistic effect; also recorded: Agonist
"Cc1cc(Cn2cnc3c2C[C@@H](C(=O)O)N(C(=O)C(c2ccccc2)c2ccccc2)C3)ccc1N(C)C [PD 123319, reference compound]",Effect of co-incubation on induced neurite outgrowth,[4]; 10 μM PD 123319 co-incubated with agonists,reduced the induced neurite outgrowth
same,Morphology on treatment alone,"[4]; PD 123319 alone, data not shown",did not alter the morphology compared to untreated cells
same,IC50,[5],34 nM
Ang II: hypertensive octapeptide angiotensin II,Induction of neurite outgrowth,[1],induces neurite outgrowth
Nα-nicotinoyl-Tyr-(Nα-Cbz-Arg)-Lys-His-Pro-Ile [CGP-42112],Induction of neurite outgrowth,[1],induces neurite outgrowth
